{"source": "ChEMBL document CHEMBL4177662", "about": "“Phosphamide-containing diphenylpyrimidine analogues (PA-DPPYs) as potent focal adhesion kinase (FAK) inhibitors with enhanced activity against pancreatic cancer cell lines” (Bioorg Med Chem, 2017)", "key": {"BXPC-3 [1]": {"tested_on": "BXPC-3", "assay": "Antiproliferative activity against human BxPC3 cells assessed as cell viability at 0.5 uM after 48 hrs by MTT assay (reference value: 98.8%)", "assay_type": "functional", "settings": "BXPC-3, 48 h, read-out: Activity"}, "Focal adhesion kinase 1 [2]": {"target": "T1, Focal adhesion kinase 1 (Homo sapiens, UniProt Q05397)", "assay": "Inhibition of recombinant human N-terminal His-tagged FAK cytoplasmic domain (393 to 698 residues) expressed in baculovirus infected sf9 cells assessed as reduction in autophosphorylation after 60 mins by ADP-Glo kinase assay", "procedure,_shortened": "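ADP-Glo luminescence assay. The kinase reaction ran in 1× kinase buffer with compound at 1 to 200 nM, for 60 min at room temperature. ADP-Glo reagent was then added to stop the reaction and deplete leftover ATP (40 min, room temperature). Detection reagent converted ADP to ATP for luciferase read-out (30 min). IC50 from curve fitting, mean ± SE of three independent experiments.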"}, "PANC-1 (human) [3]": {"tested_on": "PANC-1 (human)", "assay": "Antiproliferative activity against human PANC-1 cells assessed as cell viability at 4 uM after 48 hrs by MTT assay (reference value: 98.8%)", "settings": "PANC-1, 48 h"}, "ASPC1 [4]": {"tested_on": "ASPC1", "assay": "Induction of apoptosis in human Aspc-1 cells assessed as necrotic cells at 5 uM after 72 hrs by Annexin V-FITC/propidium iodide staining-based flow cytometry (reference value: 0%)", "assay_type": "functional", "procedure,_shortened": "(§1)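 AsPC-1 cells (3 to 5×10^5 per well) were treated with DMSO solvent control or compound for 72 h in medium with 5% FBS. Cells were then stained with Annexin V-FITC and propidium iodide and analysed by flow cytometry. One representative experiment shown.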"}, "ASPC1 [5]": {"tested_on": "ASPC1", "assay": "Antiproliferative activity against human Aspc-1 cells assessed as cell viability at 0.5 uM after 24 hrs by MTT assay (reference value: 100%)", "assay_type": "functional", "settings": "ASPC1, 24 h, read-out: Activity"}, "ASPC1 [6]": {"tested_on": "ASPC1", "assay": "Cell cycle arrest in human Aspc-1 cells assessed as accumulation at G2/M phase at 5 uM after 72 hrs by propidium iodide staining-based flow cytometry (reference value: 0.89%)", "assay_type": "functional"}, "ASPC1 [7]": {"tested_on": "ASPC1", "assay": "Cell cycle arrest in human Aspc-1 cells assessed as accumulation at S phase at 5 uM after 72 hrs by propidium iodide staining-based flow cytometry (reference value: 59.70%)", "assay_type": "functional"}, "[8]": {"target": "Epidermal growth factor receptor (Homo sapiens) (UniProt P00533)", "sequence (P00533 whole entry, the tested form may be a part)": "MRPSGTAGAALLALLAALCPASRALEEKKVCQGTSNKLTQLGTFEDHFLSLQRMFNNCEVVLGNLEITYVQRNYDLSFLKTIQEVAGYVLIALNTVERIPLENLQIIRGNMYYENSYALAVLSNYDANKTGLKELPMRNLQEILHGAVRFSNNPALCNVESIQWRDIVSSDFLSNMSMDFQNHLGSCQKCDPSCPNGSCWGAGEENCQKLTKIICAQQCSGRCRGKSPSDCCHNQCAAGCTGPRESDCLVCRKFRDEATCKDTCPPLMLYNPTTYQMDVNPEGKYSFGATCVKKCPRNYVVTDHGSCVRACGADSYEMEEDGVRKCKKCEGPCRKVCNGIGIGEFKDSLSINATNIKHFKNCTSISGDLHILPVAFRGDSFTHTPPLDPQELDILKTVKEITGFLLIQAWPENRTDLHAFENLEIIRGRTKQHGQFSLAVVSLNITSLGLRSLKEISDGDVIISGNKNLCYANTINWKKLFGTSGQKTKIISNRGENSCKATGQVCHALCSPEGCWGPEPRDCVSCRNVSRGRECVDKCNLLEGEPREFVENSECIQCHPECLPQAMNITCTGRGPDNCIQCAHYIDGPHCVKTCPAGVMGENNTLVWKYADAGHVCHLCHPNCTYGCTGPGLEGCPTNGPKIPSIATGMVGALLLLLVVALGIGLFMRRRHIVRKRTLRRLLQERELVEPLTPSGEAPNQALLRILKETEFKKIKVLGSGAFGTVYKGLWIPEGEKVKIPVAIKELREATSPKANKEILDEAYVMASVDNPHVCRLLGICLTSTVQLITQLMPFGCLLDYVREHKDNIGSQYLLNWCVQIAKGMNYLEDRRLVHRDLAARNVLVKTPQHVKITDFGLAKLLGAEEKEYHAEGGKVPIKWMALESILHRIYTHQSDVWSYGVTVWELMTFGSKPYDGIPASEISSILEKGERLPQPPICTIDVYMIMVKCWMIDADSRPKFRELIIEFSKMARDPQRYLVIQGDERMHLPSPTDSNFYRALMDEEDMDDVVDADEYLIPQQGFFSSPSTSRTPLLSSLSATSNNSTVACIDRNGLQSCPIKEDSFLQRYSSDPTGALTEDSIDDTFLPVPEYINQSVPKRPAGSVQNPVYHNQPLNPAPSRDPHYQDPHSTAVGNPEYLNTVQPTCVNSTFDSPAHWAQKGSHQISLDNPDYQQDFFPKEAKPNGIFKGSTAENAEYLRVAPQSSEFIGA", "assay": "Inhibition of recombinant GST-tagged human EGFR cytoplasmic domain (668 to 1210 residues) expressed in baculovirus expression system at 100 nM relative to control", "procedure,_shortened": "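Part of a small kinase-panel profile run by an outsourced biochemical profiling service. The test compound was given at a single concentration of 100 nM, and activity was reported as percent inhibition rate.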"}, "Focal adhesion kinase 1 [9]": {"target": "T1, Focal adhesion kinase 1", "assay": "Inhibition of recombinant full length GST-tagged human FAK expressed in baculovirus expression system at 100 nM relative to control", "procedure,_shortened": "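SelectScreen biochemical kinase profiling service; percent inhibition of each kinase at a single compound concentration of 100 nM.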"}, "ASPC1 [10]": {"tested_on": "ASPC1", "assay": "Induction of apoptosis in human Aspc-1 cells assessed as necrotic cells at 2.5 uM after 72 hrs by Annexin V-FITC/propidium iodide staining-based flow cytometry (reference value: 0%)", "assay_type": "functional", "procedure,_shortened": "as §1"}, "PANC-1 (human) [11]": {"tested_on": "PANC-1 (human)", "assay": "Antiproliferative activity against human PANC-1 cells assessed as cell viability at 8 uM after 24 hrs by MTT assay (reference value: 100%)", "settings": "PANC-1, 24 h"}, "[12]": {"assay": "Antiproliferative activity against human HPDE6c7 cells after 72 hrs by MTT assay", "assay_type": "cell-based", "settings": "HPDE6c7, 72 h", "procedure,_shortened": "(§2)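 Cells grown in DMEM with 10% FBS and 1% penicillin-streptomycin at 37 °C, 5% CO2. Seeded at 4,000 to 5,000 cells/well, cultured one day, then exposed to compounds for 72 h at 1.25 to 40 μmol/L, five replicates per concentration. MTT absorbance read at 570 nm. IC50 from five-point dose-response curves; mean of at least three separate experiments.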"}, "PANC-1 (human) [13]": {"tested_on": "PANC-1 (human)", "assay": "Antiproliferative activity against human PANC-1 cells assessed as cell viability at 4 uM after 72 hrs by MTT assay (reference value: 97%)", "settings": "PANC-1, 72 h"}, "PANC-1": {"tested_on": "PANC-1", "assay": "Antiproliferative activity against human PANC1 cells after 72 hrs by MTT assay", "assay_type": "functional, cell-based", "settings": "PANC-1, 72 h", "procedure,_shortened": "as §2"}, "[14]": {"target": "Tyrosine-protein kinase BTK (Homo sapiens) (UniProt Q06187)", "sequence (Q06187 whole entry, the tested form may be a part)": "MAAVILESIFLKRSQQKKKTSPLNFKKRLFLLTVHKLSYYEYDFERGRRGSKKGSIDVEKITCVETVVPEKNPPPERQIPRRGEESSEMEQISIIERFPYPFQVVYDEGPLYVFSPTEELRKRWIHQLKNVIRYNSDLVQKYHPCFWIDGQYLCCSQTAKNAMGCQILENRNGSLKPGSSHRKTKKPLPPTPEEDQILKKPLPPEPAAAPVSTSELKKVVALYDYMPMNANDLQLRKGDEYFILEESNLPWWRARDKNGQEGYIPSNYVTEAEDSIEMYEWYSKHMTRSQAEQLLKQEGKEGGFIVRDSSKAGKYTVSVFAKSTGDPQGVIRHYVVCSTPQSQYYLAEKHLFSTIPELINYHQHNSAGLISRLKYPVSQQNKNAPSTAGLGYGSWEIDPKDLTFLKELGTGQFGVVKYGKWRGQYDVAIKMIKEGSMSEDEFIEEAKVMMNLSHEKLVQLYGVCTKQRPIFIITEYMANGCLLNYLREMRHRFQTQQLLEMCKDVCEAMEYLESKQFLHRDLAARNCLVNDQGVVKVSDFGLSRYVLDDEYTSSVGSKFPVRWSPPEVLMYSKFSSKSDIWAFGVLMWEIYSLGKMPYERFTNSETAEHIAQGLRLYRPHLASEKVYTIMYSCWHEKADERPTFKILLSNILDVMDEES", "assay": "Inhibition of recombinant full length His-tagged human BTK cytoplasmic domain expressed in baculovirus expression system at 100 nM relative to control", "procedure,_shortened": "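Percent inhibition of kinase activity at a single 100 nM test concentration, from an outsourced biochemical profiling screen.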"}, "ASPC1 [15]": {"tested_on": "ASPC1", "assay": "Antiproliferative activity against human Aspc-1 cells assessed as cell viability at 8 uM after 24 hrs by MTT assay (reference value: 100%)", "assay_type": "functional", "settings": "ASPC1, 24 h, read-out: Activity"}, "BXPC-3 [16]": {"tested_on": "BXPC-3", "assay": "Antiproliferative activity against human BxPC3 cells assessed as cell viability at 0.5 uM after 72 hrs by MTT assay (reference value: 97%)", "assay_type": "functional", "settings": "BXPC-3, 72 h, read-out: Activity"}, "ASPC1 [17]": {"tested_on": "ASPC1", "assay": "Induction of apoptosis in human Aspc-1 cells assessed as late apoptotic cells at 5 uM after 72 hrs by Annexin V-FITC/propidium iodide staining-based flow cytometry (reference value: 0%)", "assay_type": "functional", "procedure,_shortened": "as §1"}, "BXPC-3 [18]": {"tested_on": "BXPC-3", "assay": "Antiproliferative activity against human BxPC3 cells assessed as cell viability at 0.5 uM after 24 hrs by MTT assay (reference value: 100%)", "assay_type": "functional", "settings": "BXPC-3, 24 h, read-out: Activity"}, "ASPC1 [19]": {"tested_on": "ASPC1", "assay": "Cell cycle arrest in human Aspc-1 cells assessed as accumulation at G2/M phase at 2.5 uM after 72 hrs by propidium iodide staining-based flow cytometry (reference value: 0.89%)", "assay_type": "functional"}, "ASPC1 [20]": {"tested_on": "ASPC1", "assay": "Antiproliferative activity against human Aspc-1 cells assessed as cell viability at 4 uM after 24 hrs by MTT assay (reference value: 100%)", "assay_type": "functional", "settings": "ASPC1, 24 h, read-out: Activity"}, "ASPC1 [21]": {"tested_on": "ASPC1", "assay": "Induction of apoptosis in human Aspc-1 cells assessed as viable cells at 2.5 uM after 72 hrs by Annexin V-FITC/propidium iodide staining-based flow cytometry (reference value: 100%)", "assay_type": "functional", "settings": "ASPC1, 72 h, read-out: Activity", "procedure,_shortened": "as §1"}, "ASPC1 [22]": {"tested_on": "ASPC1", "assay": "Cell cycle arrest in human Aspc-1 cells assessed as accumulation at G0/G1 phase at 1 uM after 72 hrs by propidium iodide staining-based flow cytometry (reference value: 39.41%)", "assay_type": "functional"}, "ASPC1 [23]": {"tested_on": "ASPC1", "assay": "Cell cycle arrest in human Aspc-1 cells assessed as accumulation at G2/M phase at 1 uM after 72 hrs by propidium iodide staining-based flow cytometry (reference value: 0.89%)", "assay_type": "functional"}, "ASPC1 [24]": {"tested_on": "ASPC1", "assay": "Antiproliferative activity against human Aspc-1 cells assessed as cell viability at 8 uM after 48 hrs by MTT assay (reference value: 98.1%)", "assay_type": "functional", "settings": "ASPC1, 48 h, read-out: Activity"}, "BXPC-3 [25]": {"tested_on": "BXPC-3", "assay": "Antiproliferative activity against human BxPC3 cells assessed as cell viability at 4 uM after 24 hrs by MTT assay (reference value: 100%)", "assay_type": "functional", "settings": "BXPC-3, 24 h, read-out: Activity"}, "ASPC1 [26]": {"tested_on": "ASPC1", "assay": "Cell cycle arrest in human Aspc-1 cells assessed as accumulation at G0/G1 phase at 2.5 uM after 72 hrs by propidium iodide staining-based flow cytometry (reference value: 39.41%)", "assay_type": "functional"}, "PANC-1 (human) [27]": {"tested_on": "PANC-1 (human)", "assay": "Antiproliferative activity against human PANC-1 cells assessed as cell viability at 8 uM after 48 hrs by MTT assay (reference value: 98.8%)", "settings": "PANC-1, 48 h"}}, "data": [{"smiles": "CCOP(=O)(CCCOc1ccc(Nc2ncc([N+](=O)[O-])c(Nc3ccccc3C(=O)NC)n2)cc1)N1CCOCC1", "note": "(stereo not drawn)", "values": [{"measurement": "viability at 0.5 µM", "setting": "BXPC-3 [1]", "result": 96.7, "unit": "%"}, {"measurement": "IC50", "setting": "Focal adhesion kinase 1 [2]", "result": 0.00465, "unit": "µM"}, {"measurement": "viability at 4 µM", "setting": "PANC-1 (human) [3]", "result": 61.6, "unit": "%"}, {"measurement": "Activity", "setting": "ASPC1 [4]", "result": 3.3, "unit": "%"}, {"measurement": "viability at 0.5 µM", "setting": "ASPC1 [5]", "result": 99.4, "unit": "%"}, {"measurement": "Activity", "setting": "ASPC1 [6]", "result": 22.11, "unit": "%"}, {"measurement": "Activity", "setting": "ASPC1 [7]", "result": 37.82, "unit": "%"}, {"measurement": "inhibition", "setting": "[8]", "result": 22, "unit": "%"}, {"measurement": "inhibition", "setting": "Focal adhesion kinase 1 [9]", "result": 92, "unit": "%"}, {"measurement": "Activity", "setting": "ASPC1 [10]", "result": 2.9, "unit": "%"}, {"measurement": "viability at 8 µM", "setting": "PANC-1 (human) [11]", "result": 87.3, "unit": "%"}, {"measurement": "IC50", "setting": "[12]", "result": "> 20", "unit": "µM"}, {"measurement": "viability at 4 µM", "setting": "PANC-1 (human) [13]", "result": 58.4, "unit": "%"}, {"measurement": "IC50", "setting": "PANC-1", "result": "> 40", "unit": "µM"}, {"measurement": "inhibition", "setting": "[14]", "result": 33, "unit": "%"}, {"measurement": "viability at 8 µM", "setting": "ASPC1 [15]", "result": 56.8, "unit": "%"}, {"measurement": "viability at 0.5 µM", "setting": "BXPC-3 [16]", "result": 69.8, "unit": "%"}, {"measurement": "Activity", "setting": "ASPC1 [17]", "result": 40.3, "unit": "%"}, {"measurement": "viability at 0.5 µM", "setting": "BXPC-3 [18]", "result": 98, "unit": "%"}, {"measurement": "Activity", "setting": "ASPC1 [19]", "result": 16.54, "unit": "%"}, {"measurement": "viability at 4 µM", "setting": "ASPC1 [20]", "result": 68, "unit": "%"}, {"measurement": "viability at 2.5 µM", "setting": "ASPC1 [21]", "result": 55.3, "unit": "%"}, {"measurement": "Activity", "setting": "ASPC1 [22]", "result": 38.6, "unit": "%"}, {"measurement": "Activity", "setting": "ASPC1 [23]", "result": 13, "unit": "%"}, {"measurement": "viability at 8 µM", "setting": "ASPC1 [24]", "result": 30.2, "unit": "%"}, {"measurement": "viability at 4 µM", "setting": "BXPC-3 [25]", "result": 88.5, "unit": "%"}, {"measurement": "Activity", "setting": "ASPC1 [26]", "result": 38.18, "unit": "%"}, {"measurement": "viability at 8 µM", "setting": "PANC-1 (human) [27]", "result": 29.5, "unit": "%"}]}]}
